Experimental data collected from several papers.
Each line is one published result; the experiments were not run side by side.

Structure (SMILES)	system	setting	quantity	result
COc1ccc([C@@H]2Sc3ccccc3N(CCN(C)C)C(=O)[C@@H]2OC(C)=O)cc1	Sprague-Dawley rat, hepatocytes	2 µM, 4 h, pH 7.4	fraction unbound	0.89
O=C1c2ccncc2C(=O)c2c1[nH]c1ccccc21	rat, plasma	intravenous, 1 mg/kg, single dose	MRT	2.4 h
C[C@H]1[C@@H](O)O[C@@H]2O[C@@]3(C)CC[C@H]4[C@H](C)CC[C@@H]1[C@@]24OO3	Sprague-Dawley rat, plasma	oral, 10 mg/kg	MRT(0-t)	2.93 h
Cn1cc(Nc2nc(N)nc(-c3cccc(-n4ccc5cc(C6CC6)cc(F)c5c4=O)c3CO)n2)cn1	human, plasma	oral, 300 mg, single dose, fasted, suspension	Tmax	2.52 h
CC(C)NCC(O)COc1cccc2ccccc12 (stereo not shown)	Sprague-Dawley rat, hepatocytes	2 µM, 4 h, pH 7.4	fraction unbound	0.88
COc1ccc([C@@H](O)c2cc(-c3ncnc4cc(N5CCOCC5)ccc34)c(F)cc2Cl)nn1	human, plasma	oral, 200 mg, single dose, patients	Tmax	2.02 h
N#C[C@@]12C[C@@H]1[C@@H](n1cnc3c(N[C@@H](C4CCC4)C4CC4)nc(I)nc31)[C@H](O)[C@@H]2O	male Wistar rat, plasma	oral, 1 mg/kg	MRT(0-t)	1.59 h
CN1CC[C@@H](c2c(O)cc(O)c3c(=O)cc(-c4ccc(C(F)(F)F)cc4Cl)oc23)[C@@H]1CO	human, plasma	oral, 100 mg, patients	Tmax	3.9 h
O=C1CC[C@H](N2Cc3cc(N4CCN(CC5CCN(c6ccc([C@@H]7c8ccc(O)cc8CC[C@@H]7c7ccccc7)cc6)CC5)CC4)ccc3C2=O)C(=O)N1	female Sprague-Dawley rat, plasma	oral, 20 mg/kg, fed	MRT(0-inf)	12 h
NS(=O)(=O)OC[C@@H]1C[C@@H](n2ccc3c(N[C@H]4CCc5ccccc54)ncnc32)C[C@@H]1O	human, plasma	intravenous, 25 mg/m², patients	Tmax	1.04 h
